{"source": "paper PMC2956778", "about": "(Biochemical and biophysical research communications, 2010)", "key": {"purified RyR1": {"molecular_target": "purified RyR1 (Oryctolagus cuniculus, UniProt P11716)", "sequence (P11716 whole entry)": "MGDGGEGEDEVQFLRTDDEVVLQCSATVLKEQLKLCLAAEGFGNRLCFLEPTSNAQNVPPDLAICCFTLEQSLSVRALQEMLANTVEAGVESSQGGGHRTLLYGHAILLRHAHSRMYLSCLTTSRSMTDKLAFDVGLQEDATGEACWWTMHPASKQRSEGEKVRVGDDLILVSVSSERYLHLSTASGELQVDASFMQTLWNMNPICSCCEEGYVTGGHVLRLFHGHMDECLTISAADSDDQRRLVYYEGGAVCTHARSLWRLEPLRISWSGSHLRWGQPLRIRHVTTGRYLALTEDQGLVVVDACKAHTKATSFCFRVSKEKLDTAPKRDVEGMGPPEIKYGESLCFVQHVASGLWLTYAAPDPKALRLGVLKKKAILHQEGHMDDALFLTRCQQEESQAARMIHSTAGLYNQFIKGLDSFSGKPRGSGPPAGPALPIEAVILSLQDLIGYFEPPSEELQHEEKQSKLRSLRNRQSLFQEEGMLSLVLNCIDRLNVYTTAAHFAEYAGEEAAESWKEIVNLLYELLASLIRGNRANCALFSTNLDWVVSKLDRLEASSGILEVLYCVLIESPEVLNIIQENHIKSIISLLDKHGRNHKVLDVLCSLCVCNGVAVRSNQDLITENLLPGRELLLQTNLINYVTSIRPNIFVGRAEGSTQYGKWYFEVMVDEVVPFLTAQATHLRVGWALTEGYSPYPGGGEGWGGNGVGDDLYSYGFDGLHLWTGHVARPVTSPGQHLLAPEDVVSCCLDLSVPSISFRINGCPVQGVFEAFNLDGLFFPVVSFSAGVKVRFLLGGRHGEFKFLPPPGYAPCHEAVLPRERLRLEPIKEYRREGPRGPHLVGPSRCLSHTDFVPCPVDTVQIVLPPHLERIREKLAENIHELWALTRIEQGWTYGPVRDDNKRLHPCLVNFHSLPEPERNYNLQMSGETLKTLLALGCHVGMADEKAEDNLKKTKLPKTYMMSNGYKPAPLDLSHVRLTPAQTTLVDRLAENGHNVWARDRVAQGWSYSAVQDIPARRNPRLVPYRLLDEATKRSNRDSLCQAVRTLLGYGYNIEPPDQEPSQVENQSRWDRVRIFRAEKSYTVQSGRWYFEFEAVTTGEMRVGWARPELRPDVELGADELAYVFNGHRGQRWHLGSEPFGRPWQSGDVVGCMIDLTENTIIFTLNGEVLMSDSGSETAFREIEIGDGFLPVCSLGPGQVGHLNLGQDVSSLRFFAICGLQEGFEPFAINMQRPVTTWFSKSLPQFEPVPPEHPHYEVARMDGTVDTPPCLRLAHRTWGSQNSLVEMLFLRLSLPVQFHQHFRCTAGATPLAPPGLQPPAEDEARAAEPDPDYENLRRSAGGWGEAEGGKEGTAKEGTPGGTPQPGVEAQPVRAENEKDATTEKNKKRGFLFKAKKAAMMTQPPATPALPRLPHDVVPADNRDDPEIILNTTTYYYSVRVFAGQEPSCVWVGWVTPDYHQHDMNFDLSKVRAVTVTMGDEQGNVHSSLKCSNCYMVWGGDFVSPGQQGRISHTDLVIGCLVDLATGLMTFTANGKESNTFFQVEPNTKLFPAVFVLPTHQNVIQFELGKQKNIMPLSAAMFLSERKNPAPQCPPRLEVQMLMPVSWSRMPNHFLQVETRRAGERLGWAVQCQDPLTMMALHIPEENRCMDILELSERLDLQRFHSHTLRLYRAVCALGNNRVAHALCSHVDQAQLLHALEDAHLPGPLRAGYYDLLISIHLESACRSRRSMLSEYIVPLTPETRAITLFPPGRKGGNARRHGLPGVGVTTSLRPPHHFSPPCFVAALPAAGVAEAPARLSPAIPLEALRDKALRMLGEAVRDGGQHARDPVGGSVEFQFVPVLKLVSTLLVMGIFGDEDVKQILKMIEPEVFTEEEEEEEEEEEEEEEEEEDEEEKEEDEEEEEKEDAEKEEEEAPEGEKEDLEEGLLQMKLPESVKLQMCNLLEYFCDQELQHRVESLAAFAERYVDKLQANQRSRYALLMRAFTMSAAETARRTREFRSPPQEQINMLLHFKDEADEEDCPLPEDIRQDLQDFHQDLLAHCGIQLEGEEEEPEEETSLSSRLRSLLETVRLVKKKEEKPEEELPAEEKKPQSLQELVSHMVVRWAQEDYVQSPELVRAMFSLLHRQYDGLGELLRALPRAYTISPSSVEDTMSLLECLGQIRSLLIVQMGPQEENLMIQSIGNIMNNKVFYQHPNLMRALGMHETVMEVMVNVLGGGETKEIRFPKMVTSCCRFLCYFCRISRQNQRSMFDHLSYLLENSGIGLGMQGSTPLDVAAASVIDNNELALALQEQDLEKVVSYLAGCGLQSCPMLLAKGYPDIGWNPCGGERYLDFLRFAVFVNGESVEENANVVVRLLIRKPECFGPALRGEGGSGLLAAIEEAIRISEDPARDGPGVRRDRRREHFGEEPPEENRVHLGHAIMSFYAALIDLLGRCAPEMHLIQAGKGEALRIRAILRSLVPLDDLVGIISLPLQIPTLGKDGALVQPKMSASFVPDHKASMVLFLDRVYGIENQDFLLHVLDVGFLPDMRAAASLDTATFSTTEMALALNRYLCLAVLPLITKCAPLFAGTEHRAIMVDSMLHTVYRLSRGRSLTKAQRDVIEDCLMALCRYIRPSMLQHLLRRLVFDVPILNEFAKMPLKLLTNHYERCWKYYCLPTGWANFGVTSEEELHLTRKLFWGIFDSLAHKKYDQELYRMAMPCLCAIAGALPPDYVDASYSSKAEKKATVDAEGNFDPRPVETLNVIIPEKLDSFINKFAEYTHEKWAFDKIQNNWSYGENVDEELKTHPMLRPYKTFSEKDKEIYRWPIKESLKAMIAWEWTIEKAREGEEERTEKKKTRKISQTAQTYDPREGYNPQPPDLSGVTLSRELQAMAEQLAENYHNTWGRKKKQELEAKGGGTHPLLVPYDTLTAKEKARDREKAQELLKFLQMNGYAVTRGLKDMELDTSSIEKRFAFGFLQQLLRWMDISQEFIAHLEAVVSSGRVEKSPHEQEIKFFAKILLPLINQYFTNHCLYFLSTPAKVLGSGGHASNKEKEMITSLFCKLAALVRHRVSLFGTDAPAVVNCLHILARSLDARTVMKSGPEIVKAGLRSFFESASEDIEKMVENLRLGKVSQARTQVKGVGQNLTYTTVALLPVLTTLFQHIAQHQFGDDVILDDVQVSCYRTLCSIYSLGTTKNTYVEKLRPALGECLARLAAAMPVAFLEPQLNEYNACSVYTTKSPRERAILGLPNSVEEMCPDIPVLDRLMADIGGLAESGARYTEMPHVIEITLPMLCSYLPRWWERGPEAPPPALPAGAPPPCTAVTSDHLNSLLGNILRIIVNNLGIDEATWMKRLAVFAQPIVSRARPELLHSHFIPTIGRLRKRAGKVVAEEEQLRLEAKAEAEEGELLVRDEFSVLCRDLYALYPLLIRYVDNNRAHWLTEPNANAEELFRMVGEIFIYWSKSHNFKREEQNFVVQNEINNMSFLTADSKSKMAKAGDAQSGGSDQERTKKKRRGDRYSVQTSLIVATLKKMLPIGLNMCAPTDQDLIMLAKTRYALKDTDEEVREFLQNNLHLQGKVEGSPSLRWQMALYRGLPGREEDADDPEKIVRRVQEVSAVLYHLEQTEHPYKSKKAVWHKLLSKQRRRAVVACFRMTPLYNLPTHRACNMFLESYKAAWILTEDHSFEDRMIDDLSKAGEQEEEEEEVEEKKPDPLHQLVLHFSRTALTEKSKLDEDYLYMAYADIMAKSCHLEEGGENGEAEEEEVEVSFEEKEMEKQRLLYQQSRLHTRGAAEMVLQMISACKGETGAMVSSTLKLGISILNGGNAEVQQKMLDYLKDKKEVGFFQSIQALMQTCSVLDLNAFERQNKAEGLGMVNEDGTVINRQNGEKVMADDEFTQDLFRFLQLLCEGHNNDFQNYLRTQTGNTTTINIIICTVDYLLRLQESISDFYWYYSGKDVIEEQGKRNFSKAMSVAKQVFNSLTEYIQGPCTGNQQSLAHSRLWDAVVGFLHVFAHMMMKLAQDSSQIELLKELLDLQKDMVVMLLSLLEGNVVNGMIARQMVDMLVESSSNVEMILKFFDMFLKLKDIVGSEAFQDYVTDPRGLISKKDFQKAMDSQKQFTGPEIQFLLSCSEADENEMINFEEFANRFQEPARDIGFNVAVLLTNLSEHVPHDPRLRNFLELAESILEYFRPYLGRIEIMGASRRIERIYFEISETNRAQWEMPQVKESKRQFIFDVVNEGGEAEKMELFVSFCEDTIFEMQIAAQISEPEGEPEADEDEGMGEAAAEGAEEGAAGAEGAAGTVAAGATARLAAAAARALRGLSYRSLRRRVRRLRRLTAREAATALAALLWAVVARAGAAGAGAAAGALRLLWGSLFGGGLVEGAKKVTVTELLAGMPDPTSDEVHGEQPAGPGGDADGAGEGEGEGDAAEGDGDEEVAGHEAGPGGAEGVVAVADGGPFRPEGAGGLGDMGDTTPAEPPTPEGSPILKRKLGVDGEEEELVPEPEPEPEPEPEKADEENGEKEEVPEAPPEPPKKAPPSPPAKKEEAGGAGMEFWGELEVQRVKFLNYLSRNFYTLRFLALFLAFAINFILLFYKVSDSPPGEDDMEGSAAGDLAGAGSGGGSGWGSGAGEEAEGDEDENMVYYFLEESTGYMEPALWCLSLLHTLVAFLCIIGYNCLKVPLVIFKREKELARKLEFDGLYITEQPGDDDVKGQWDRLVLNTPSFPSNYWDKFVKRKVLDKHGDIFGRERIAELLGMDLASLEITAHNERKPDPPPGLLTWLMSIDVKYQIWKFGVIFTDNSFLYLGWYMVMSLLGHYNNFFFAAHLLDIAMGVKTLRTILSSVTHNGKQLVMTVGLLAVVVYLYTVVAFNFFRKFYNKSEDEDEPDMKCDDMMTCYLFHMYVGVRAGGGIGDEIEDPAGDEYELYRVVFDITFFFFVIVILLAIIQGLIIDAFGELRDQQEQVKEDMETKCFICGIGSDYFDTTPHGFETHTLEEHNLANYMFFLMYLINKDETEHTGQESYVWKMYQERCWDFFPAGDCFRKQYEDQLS", "experiment": "Single channel recordings of purified RyR1 in planar lipid bilayers", "type": "biochemical, rabbit", "conditions": "for Ac1 / Ac2 / Ao1 / Ao2 / Po / τc1 / τc2 (lifetime of the second closed state) / τo1 / τo2 / No. of events: +1 μM SPC; for No. of events: 2 min recordings; for Single channel open probability (Po), representative recording: after 1 μM SPC cis", "how_it_was_run": "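Purified RyR1 from rabbit SR: CHAPS-solubilised, sucrose-gradient purified, reconstituted into phosphatidylcholine liposomes, fused cis into PE:PS:PC (5:3:2) n-decane bilayers. Symmetrical 0.25 M KCl, 20 mM K-HEPES pH 7.4, 22 μM free Ca²⁺ cis. Test compound added cis. For +CaM, 30 min room-temperature preincubation with 1 μM CaM, then 100 nM CaM cis. Recorded at ±35 mV, sampled 10 kHz, filtered 2 kHz, ≥2 min per condition. Dwell times fitted by maximum likelihood to exponential sums.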"}, "[1]": {"molecular_target": "RyR1 (skeletal SR vesicles) (Oryctolagus cuniculus, UniProt P11716)", "sequence (P11716 whole entry)": "as above", "experiment": "[3H]ryanodine binding to skeletal SR vesicles", "parameters": "species or system rabbit", "conditions": "for Effect on [3H]ryanodine binding: 50 μM free Ca2+"}, "[2]": {"molecular_target": "Ca2+-saturated CaM bound to RyR1 (skeletal SR vesicles) (Homo sapiens, UniProt P0DP23)", "experiment": "[35S]CaM binding to skeletal SR vesicles", "parameters": "species or system rabbit", "conditions": "for Effect on [35S]CaM binding to SR vesicles: LPC effect probably an artefact (also decreased nonspecific binding)"}, "[3]": {"experiment": "Membrane permeability assay", "parameters": "species or system rabbit"}, "[4]": {"system": "microsomes from bovine brain cerebrum"}, "[5]": {"molecular_target": "complex between CaM and the peptide representing the CaM-binding domain of RyR1", "conditions": "cited from earlier work"}, "[6]": {"system": "microsomes from bovine brain cerebrum", "experiment": "Ca2+ release from brain microsomes", "conditions": "data not shown"}}, "note": "“Also recorded” adds a separate entry of the source. Like-named read-outs stand apart in the source and are kept apart here."}
{"smiles": "CCCCCCCCCCCCC/C=C/[C@@H](O)[C@@H](N)COP(=O)(O)OCC[N+](C)(C)C", "note": "[SPC, D-erythro-sphingosylphosphorylcholine]", "values": [{"measurement": "Ac1", "setting": "purified RyR1; 22 μM Ca2+", "value": "0.994 ± 0.003"}, {"measurement": "Ac2", "setting": "purified RyR1; 22 μM Ca2+", "value": "0.006 ± 0.003"}, {"measurement": "Ao1", "setting": "purified RyR1; 22 μM Ca2+", "value": "0.81 ± 0.18"}, {"measurement": "Ao2", "setting": "purified RyR1; 22 μM Ca2+", "value": "0.19 ± 0.18"}, {"measurement": "Po", "setting": "purified RyR1; 22 μM Ca2+", "value": "0.24 ± 0.10"}, {"measurement": "τc1", "setting": "purified RyR1; 22 μM Ca2+", "value": "1.07 ± 0.68", "unit": "ms"}, {"measurement": "τc2 (lifetime of the second closed state)", "setting": "purified RyR1; 22 μM Ca2+", "value": "452 ± 140", "unit": "ms"}, {"measurement": "τo1", "setting": "purified RyR1; 22 μM Ca2+", "value": "0.24 ± 0.19", "unit": "ms"}, {"measurement": "τo2", "setting": "purified RyR1; 22 μM Ca2+", "value": "5.09 ± 3.32", "unit": "ms"}, {"measurement": "Ac1", "setting": "purified RyR1; 22 μM Ca2+ and 100 nM CaM", "value": "0.96 ±0.03"}, {"measurement": "Ac2", "setting": "purified RyR1; 22 μM Ca2+ and 100 nM CaM", "value": "0.04 ± 0.03"}, {"measurement": "Ao1", "setting": "purified RyR1; 22 μM Ca2+ and 100 nM CaM", "value": "0.94 ± 0.05"}, {"measurement": "Ao2", "setting": "purified RyR1; 22 μM Ca2+ and 100 nM CaM", "value": "0.06 ± 0.05"}, {"measurement": "Po", "setting": "purified RyR1; 22 μM Ca2+ and 100 nM CaM", "value": "0.18 ± 0.09"}, {"measurement": "τc1", "setting": "purified RyR1; 22 μM Ca2+ and 100 nM CaM", "value": "2.81 ± 1.66", "unit": "ms"}, {"measurement": "τc2 (lifetime of the second closed state)", "setting": "purified RyR1; 22 μM Ca2+ and 100 nM CaM", "value": "619 ± 242", "unit": "ms"}, {"measurement": "τo1", "setting": "purified RyR1; 22 μM Ca2+ and 100 nM CaM", "value": "0.16 ± 0.12", "unit": "ms"}, {"measurement": "τo2", "setting": "purified RyR1; 22 μM Ca2+ and 100 nM CaM", "value": "3.12 ± 2.10", "unit": "ms"}, {"measurement": "No. of events", "setting": "purified RyR1; 22 μM Ca2+ and 100 nM CaM", "value": "10,392 ±2633"}, {"measurement": "No. of events", "setting": "purified RyR1; 22 μM Ca2+", "value": "9767 ± 1884"}, {"measurement": "Single channel open probability (Po), representative recording", "setting": "purified RyR1; 100 nM CaM, control Po 0.15", "value": 0.05}, {"measurement": "Single channel open probability (Po), representative recording", "setting": "purified RyR1; absence of CaM, control Po 0.51", "value": 0.16}, {"measurement": "Hill-slope of [3H]ryanodine binding dose-response", "setting": "[1]; absence of CaM, oxidizing conditions (5 mM GSSG)", "value": "−2.9 ± 0.2"}, {"measurement": "Hill-slope of [3H]ryanodine binding dose-response", "setting": "[1]; absence of CaM, reducing conditions (5 mM GSH)", "value": "−1.7 ± 0.04"}, {"measurement": "Effect on [3H]ryanodine binding", "setting": "[1]; presence of CaM", "value": "did not significantly alter"}, {"measurement": "Hill-slope of [35S]CaM displacement", "setting": "[2]", "value": "2.3 ± 0.7"}, {"measurement": "Effect on [35S]CaM binding to SR vesicles", "setting": "[2]", "value": "significantly decrease"}, {"measurement": "Effect on glucose permeability of SR vesicles", "setting": "[3]; 50 μM lysophospholipid", "value": "do not disrupt the permeability barrier"}, {"measurement": "Ca2+ release from brain microsomes", "setting": "[4]", "value": "released a large amount of Ca^2+"}, {"measurement": "IC50", "setting": "[5]; read-out: IC50 in peptide binding assays", "value": "19.4 ± 1.4", "unit": "µM"}]}
{"smiles": "Cn1c(=O)c2c(ncn2C)n(C)c1=O", "note": "[caffeine]", "values": [{"measurement": "Ca2+ release from brain microsomes", "setting": "[6]; 5 mM caffeine", "value": "only had minor effects"}]}
{"smiles": "CCCCCCCC/C=C\\CCCCCCCC(=O)OC[C@@H](O)COP(=O)([O-])OCC[N+](C)(C)C", "note": "[LPC, oleoyl-lysophosphatidylcholine]", "values": [{"measurement": "Effect on [35S]CaM binding to SR vesicles", "setting": "[2]", "value": "decreased; also recorded: significantly decrease"}, {"measurement": "Effect on glucose permeability of SR vesicles", "setting": "[3]; 50 μM lysophospholipid", "value": "do not disrupt the permeability barrier"}, {"measurement": "Ca2+ release from brain microsomes", "setting": "[4]", "value": "released a large amount of Ca^2+"}, {"measurement": "Effect in peptide binding experiments", "setting": "[5]", "value": "without action"}]}
{"smiles": "C[C@H](CCC(=O)NCCC[N+](C)(C)CCCS(=O)(=O)[O-])[C@H]1CC[C@H]2[C@@H]3[C@H](O)C[C@@H]4C[C@H](O)CC[C@]4(C)[C@H]3C[C@H](O)[C@]12C", "note": "[CHAPS]", "values": [{"measurement": "Effect on glucose permeability of SR vesicles", "setting": "[3]; 1% CHAPS detergent", "value": "released a large amount of stored glucose"}]}
{"smiles": "CC(C)[C@@]1(O)[C@@H](OC(=O)c2ccc[nH]2)[C@@]2(O)[C@@]3(C)C[C@]4(O)O[C@@]5([C@H](O)[C@@H](C)CC[C@]35O)[C@@]2(O)[C@@]14C", "note": "[ryanodine]", "values": [{"measurement": "Ca2+ release from brain microsomes", "setting": "[6]; 1 μM ryanodine", "value": "only had minor effects"}]}
{"smiles": "CCCCCCCCCCCCC/C=C/[C@@H](O)[C@@H](N)COP(=O)(O)O", "note": "[S1P, D-erythro-sphingosine-1-phosphate]", "values": [{"measurement": "Effect on [3H]ryanodine binding", "setting": "[1]; absence of CaM", "value": "minor inhibitory effect"}, {"measurement": "Effect on [3H]ryanodine binding", "setting": "[1]; presence of CaM", "value": "further decreased"}, {"measurement": "Effect on [35S]CaM binding to SR vesicles", "setting": "[2]", "value": "ineffective"}, {"measurement": "Effect on glucose permeability of SR vesicles", "setting": "[3]; 50 μM lysophospholipid", "value": "do not disrupt the permeability barrier"}]}
{"smiles": "CCCCCCCC/C=C\\CCCCCCCC(=O)OCC(O)COP(=O)(O)O", "note": "(centres unmarked) [LPA, oleoyl-lysophosphatidic acid]", "values": [{"measurement": "Effect on [35S]CaM binding to SR vesicles", "setting": "[2]", "value": "ineffective"}, {"measurement": "Effect on glucose permeability of SR vesicles", "setting": "[3]; 50 μM lysophospholipid", "value": "do not disrupt the permeability barrier"}, {"measurement": "Ca2+ release from brain microsomes", "setting": "[4]", "value": "released a large amount of Ca^2+"}]}
